A selection: hits, their analogues and other compounds. The true share with any hit is near 1.5%.
NR2E3 ag-1 = agonists of human nuclear receptor NR2E3 | Q9Y5X4 | inhibition of corepressor binding, % at 4.78 µM | GST-NR2E3/biotin-RetCOR TR-FRET, 1536-well | 0.12% of 320,000 active;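 active = percent inhibition above the cutoff of mean plus 3 SD of all tested compounds, set per screening campaign, cut at about 20% in these data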
Target sequence (Q9Y5X4 whole entry, looked up): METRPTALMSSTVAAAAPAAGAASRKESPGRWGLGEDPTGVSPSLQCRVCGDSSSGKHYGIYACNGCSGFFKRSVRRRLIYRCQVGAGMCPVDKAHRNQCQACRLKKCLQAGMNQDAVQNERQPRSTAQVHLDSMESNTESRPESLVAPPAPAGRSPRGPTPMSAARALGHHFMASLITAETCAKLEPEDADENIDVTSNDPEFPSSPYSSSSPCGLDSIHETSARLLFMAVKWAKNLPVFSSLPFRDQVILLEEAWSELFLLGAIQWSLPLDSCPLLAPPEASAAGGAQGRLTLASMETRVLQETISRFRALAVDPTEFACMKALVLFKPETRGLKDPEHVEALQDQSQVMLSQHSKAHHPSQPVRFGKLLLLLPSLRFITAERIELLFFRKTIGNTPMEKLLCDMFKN
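Test system – NR2E3–RetCOR corepressor complex · Quantity – NR2E3 fusion 1.35 nM · Buffer or medium – Tris pH 7.5 · Incubation – Compound–protein incubation for 5 h at 4 °C · Technique – TR-FRET, Eu(K)-anti-GST donor, streptavidin-D2 acceptor, ex 340, em 617/671 nm · Evaluation – percent inhibition of 671/617 nm emission ratio versus biotin and DMSO controls · Plate – 1536-well format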
PG9 Ab binder = PG9 antibody binding by small molecule. 0.43% of 360,000 active. TR-FRET gp120-PG9 antibody binding. AID 624416. inhibition, % at 6.7 µM; in the data active = inhibition above about 8.5%
NR2E3 ag-2 = human photoreceptor-specific nuclear receptor agonism; Q9Y5X4; 0.35% of 360,000 active; AID 602229; inhibition of corepressor binding, % at 3.98 µM; CHO-S Gal4-NCOR/VP16-NR2E3 two-hybrid, luciferase;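 active = inhibition above the mean of all tested compounds plus 3 SD, cut at about 70% in these data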;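 also: higher means lower luciferase signal from less NR2E3 corepressor binding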
NR1D1 modulator = modulators of human Rev-erb alpha DNA binding; P20393; Rev-erbα–FITC-DNA binding, fluorescence polarization, 90 min; activity, % at 10 µM; 0.79% of 370,000 active;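 active = activity above about 14%, limit read from the data; passing the limit was not always enough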
Rev-erbA confirm = Rev-erb alpha (human) modulation, hit confirmation; 61% of 3,000 active; Rev-erb alpha FITC-DNA binding, fluorescence polarization, 90 min; shares compounds with NR1D1 modulator; activation, % at 25 µM;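 active = activation at or above a set limit, or at least 3 SD above the negative control mean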
RORg DNA counter = affects RORgamma DNA binding in a Rev-erb alpha counter-screen; shares compounds with NR1D1 modulator; purified RORgamma protein-FITC-DNA binding, fluorescence polarization; IC50, µM; 8% of 910 active; AID 1259320;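 active = Compounds whose fitted half-maximal concentration for disrupting protein-DNA binding is below 10 micromolar; the record names Rev-erb in its text, so the target is in doubt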
Each line names hits and unclear results; the compound was inactive in the other large screens (follow-up assays come after a bar, where shown).

Cc1ccc(C(=O)C2CCN(CC(=O)N3CC(C)CC(C)C3)CC2)cc1 (stereo not given)	none (no result: NR2E3 ag-1, PG9 Ab binder, NR2E3 ag-2)
CCOCCCNc1nc2c(C)cccn2c(=O)c1/C=C1\SC(=S)N(C(C)CC)C1=O (stereo not given)	NR1D1 modulator 23 | Rev-erbA confirm inactive
CC(C)C[C@H]1COc2cc(NCc3ccc(Cl)c(Cl)c3)ccc2S(=O)(=O)N1	NR1D1 modulator 17 (no result: NR2E3 ag-1, NR2E3 ag-2) | Rev-erbA confirm inactive
COc1cccc(-n2c([S-])c(C(=O)Nc3ccc(S(=O)(=O)N4CCOCC4)cc3)[n+]3cc(C(N)=O)ccc23)c1	NR1D1 modulator 62 | Rev-erbA confirm 63 | RORg DNA counter inactive
N#Cc1ccc(Cn2ccc3ccc(-c4ccc5ccn(C(=O)C6CCCCC6)c5c4)cc32)cc1	NR1D1 modulator 36.1 (no result: NR2E3 ag-1, PG9 Ab binder, NR2E3 ag-2) | Rev-erbA confirm 18.3
COc1ccccc1NS(=O)(=O)c1ccc(-c2cnc(C3CC3)o2)cc1	none
COc1ccc(C(=O)N=C2SC3CS(=O)(=O)CC3N2c2ccc(N(C)C)cc2)cc1OC (stereo not given)	NR1D1 modulator 53 | Rev-erbA confirm inactive
N#Cc1c(-c2ccccc2F)cc(C2CC2)nc1SCC(=O)c1cccs1	NR1D1 modulator 40 | Rev-erbA confirm 28
Cc1ccc(C)c(NC(=O)CN(C)C(=O)c2ccc(-c3cccc(C(F)(F)F)c3)o2)c1	NR1D1 modulator 22 | Rev-erbA confirm 23
CN(CCc1ccccc1)C(=O)c1ccc2c(c1)ncn2C1CCCCC1	none (no result: NR2E3 ag-1, PG9 Ab binder, NR2E3 ag-2)
O=c1[nH]c(=O)c2cc3ccccc3nc2[nH]1	none (no result: NR2E3 ag-1)
N#CCC[C@@H]1CC[C@]2(CCCN(C(=O)C3CCCCC3)C2)O1	none (no result: NR2E3 ag-1, PG9 Ab binder, NR2E3 ag-2)
Cc1cc(=O)c2ccc(C(F)(F)F)cc2[nH]1	none
CCNC(=O)c1cc2c(=O)n3cccc(C)c3nc2n(Cc2ccc(C)cc2)c1=N	none
CC1(C)Cc2c(c(N3CCOCC3)nc3sc4c(NCCN5CCOCC5)nnnc4c23)CS1	none
CCC(C)(C)c1ccc(OCCCC[n+]2cccc(C)c2)c(C(C)(C)CC)c1	NR1D1 modulator 33 (no result: NR2E3 ag-1) | Rev-erbA confirm 44 | RORg DNA counter inactive
COc1ccc(Cn2ccc3ccc(-c4ccc5ccn(C(=O)c6cccc(OC)c6)c5c4)cc32)cc1	NR1D1 modulator 37.5 (no result: NR2E3 ag-1, PG9 Ab binder, NR2E3 ag-2) | Rev-erbA confirm 70.6 | RORg DNA counter inactive
Cc1ccc(-c2noc(-c3cc4ccccc4oc3=O)n2)cc1	NR1D1 modulator 33 | Rev-erbA confirm 18
COc1ccccc1N1C(=O)c2cccc3c(N(C)CCO)ccc(c23)C1=O	NR1D1 modulator 30 | Rev-erbA confirm 37 | RORg DNA counter inactive
O=C(NCc1ccccc1)N1CCN(c2ccc(F)cc2)CC1	none
COC(=O)c1ccc2c(=O)[nH]c(COC(=O)CCC(=O)c3ccc(Cl)cc3)nc2c1	NR1D1 modulator 20 | Rev-erbA confirm inactive
CCCCCCCCCCCCCCCCCCCCCCCCCCCCO	none (no result: NR2E3 ag-1, PG9 Ab binder, NR2E3 ag-2)
Cc1ccc(/C=N/c2sc(Cc3ccccc3)c(C)c2C(N)=O)o1	NR1D1 modulator 29 | Rev-erbA confirm inactive
CCC(C(=O)Nc1nnc(-c2ccco2)s1)c1ccccc1 (stereo not given)	NR1D1 modulator 15 | Rev-erbA confirm inactive
O=C1c2ccccc2C(Nc2ccc(S(=O)(=O)N3CCOCC3)cc2)N1c1cccnc1 (stereo not given)	none
O=S(=O)(c1ccccc1)N1CCN(c2nc(-c3cccs3)nc3ccccc23)CC1	none (no result: PG9 Ab binder, NR2E3 ag-2, NR1D1 modulator)
COc1ccc(-c2nnc(-c3cc4ccccc4oc3=O)o2)cc1	NR1D1 modulator 24 | Rev-erbA confirm 24
Cc1ccc(C2=C(O)c3ccccc3C(=O)C2=O)cc1	none
Cc1ccc2nsnc2c1S(=O)(=O)N(Cc1ccco1)Cc1cc2ccc(C)c(C)c2[nH]c1=O	none (no result: NR2E3 ag-1)
COc1ccc2c(C)cc(SCC(=O)Nc3nsc(-c4ccc(C)cc4)n3)nc2c1	none
CCOC(=O)Cn1c(-c2nonc2NC(=O)c2ccccc2F)nc2ccccc21	NR1D1 modulator 27.0 | Rev-erbA confirm inactive
CCCCNc1ccc2c3c(cccc13)C(=O)N(CCCC)C2=O	NR1D1 modulator 108.4 (no result: NR2E3 ag-1) | Rev-erbA confirm 127.8 | RORg DNA counter inactive
Cc1cccc(N(C)S(=O)(=O)c2ccc(-c3cnc(C4CC4)o3)cc2)c1	none
COc1cc(-c2c(C(=O)c3ccccc3)[nH]c(N)c2C(N)=O)ccc1O	none (no result: NR2E3 ag-1, PG9 Ab binder, NR2E3 ag-2)
O=C(O)CN1C(=O)/C(=C\c2cn(CC(=O)N3CCOCC3)c3ccccc23)SC1=S	NR1D1 modulator 39 | Rev-erbA confirm 39 | RORg DNA counter inactive
Brc1cc2c(cc1-c1nc3ccccc3s1)OCO2	NR1D1 modulator 28 | Rev-erbA confirm inactive
O=C(CSc1ccccc1)NC1CCCCN(Cc2cccc(Cl)c2)C1=O (stereo not given)	none (no result: NR2E3 ag-1, PG9 Ab binder, NR2E3 ag-2)
COc1ccccc1Nc1nc2cc(C)ccc2cc1C#N	NR1D1 modulator 96 | Rev-erbA confirm inactive
CC1=C(C(=O)OC2CCCCCCC2)C(c2cc3c(cc2Br)OCO3)CC(=O)N1 (stereo not given)	NR1D1 modulator 22.8 | Rev-erbA confirm 29.6
Cc1ccccc1Cn1cc(NC(=O)CSc2nc3c(c(C(F)(F)F)n2)CCc2ccccc2-3)cn1	NR1D1 modulator 19 | Rev-erbA confirm inactive
COC(=O)[C@]12C[C@H](CC(=O)N3CCOCC3)C(=O)N(CCc3ccc(OC)c(OC)c3)C1=C[C@H](C(C)C)O[C@@H]2C1CC1	none (no result: NR2E3 ag-1, PG9 Ab binder, NR2E3 ag-2)
Cc1cccc(N2CCN(c3ccc4cc(S(=O)(=O)N5CCCCC5)ccc4n3)CC2C)c1 (stereo not given)	NR1D1 modulator 78 | Rev-erbA confirm 49 | RORg DNA counter inactive
Cc1ccc(-c2nc(NC(=O)CSc3cc(C)c4ccccc4n3)ns2)cc1	NR1D1 modulator 499 | Rev-erbA confirm 61 | RORg DNA counter inactive
CC(=O)[C@@]1(O)CCC2C3C=C(Cl)C4=CC(=O)[C@@H]5C[C@H]5[C@]4(C)C3CC[C@@]21C (stereo not given in full)	none (no result: NR2E3 ag-1, PG9 Ab binder, NR2E3 ag-2)
CCOC(=O)CSc1nc(N)c(C#N)c(-c2cccs2)c1C#N	NR1D1 modulator 16 | Rev-erbA confirm 21
Cc1ccc(S(=O)(=O)N2[C@@H](c3ccc(Cl)cc3)C(C(=O)O)=C[C@H]2CC2CCCC2)cc1	none (no result: NR2E3 ag-1)
O=C(Nc1ccc(Cl)cn1)c1cc2c(s1)-c1ccccc1OC2	NR1D1 modulator 30 | Rev-erbA confirm inactive
CCCn1c(NC(=O)c2ccc(F)cc2)nc2ccccc21	NR1D1 modulator 26 | Rev-erbA confirm inactive
COc1ccc(S[C@]2(C(=O)N3CCCC3)CC(=O)N(c3ccccc3OC)[C@@H]2c2ccc(OC)cc2)cc1	none (no result: NR2E3 ag-1, PG9 Ab binder, NR2E3 ag-2)
COc1ccc(C)c2sc(=NC(=O)c3ccc(C(C)=O)cc3)n(C)c12	none
Clc1ccc([C@H]2OC[C@@]3(CNCc4ccccc4)CS[C@H](c4ccc(Cl)cc4)N23)cc1	none (no result: NR2E3 ag-1, PG9 Ab binder, NR2E3 ag-2)
C/C(C=NNC(=O)CSc1nc2ccccc2n1C)=C\c1ccccc1	none (no result: NR2E3 ag-1, PG9 Ab binder, NR2E3 ag-2)

Screening data deposited in PubChem by several laboratories.
